According to PMC5570473 (Nature chemical biology, 2017):
Like-named read-outs stand apart in the source and are kept apart here. Peptide text beside a SMILES is read from it. * marks the point of attachment. Cbz = O=C(OCc1ccccc1)*

How the values were obtained:
Rpn11 = Rpn11 (Homo sapiens, UniProt O00487); test: In vitro Rpn11 activity assay; format: biochemical; details: for effect of Zn(cyclen)^2+ on IC50 for Rpn11: 100 μM Zn(cyclen)^2+ present
A549 cells = test: Aggresome formation and clearance assay; format: cell-based, human; details: for aggresome formation (ubiquitin, HDAC6, p62/SQSTM1 staining): 15 hours
Method in brief: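 A549 cells were loaded with 5 μM MG132 for 15 h, washed free of it, then held ± a range of test compound concentrations for 24 h. They were fixed in 4% paraformaldehyde, permeabilised with 0.2% Triton X-100, blocked in 5% FBS/0.1% Triton X-100, immunostained for ubiquitin, HDAC6 or p62/SQSTM1, and imaged.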

Rpn11•Rpn8 heterodimer = Rpn11•Rpn8 heterodimer (Saccharomyces cerevisiae, UniProt P43588); test: Rpn11•Rpn8 di-Ub cleavage assay; format: biochemical; details: 40 μM, 20 μM or 10 μM
Sequence of Rpn11•Rpn8 heterodimer (P43588 2-239 limits assumed): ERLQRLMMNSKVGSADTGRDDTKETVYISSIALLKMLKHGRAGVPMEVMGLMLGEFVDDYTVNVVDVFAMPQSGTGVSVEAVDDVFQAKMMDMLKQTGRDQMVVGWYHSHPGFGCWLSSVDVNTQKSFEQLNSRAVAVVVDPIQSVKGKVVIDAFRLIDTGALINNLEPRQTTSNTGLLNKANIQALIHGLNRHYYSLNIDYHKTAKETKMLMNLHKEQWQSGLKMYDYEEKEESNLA
Sequence of Rpn11•Rpn8 heterodimer (Q08723 1-179 partner limits assumed): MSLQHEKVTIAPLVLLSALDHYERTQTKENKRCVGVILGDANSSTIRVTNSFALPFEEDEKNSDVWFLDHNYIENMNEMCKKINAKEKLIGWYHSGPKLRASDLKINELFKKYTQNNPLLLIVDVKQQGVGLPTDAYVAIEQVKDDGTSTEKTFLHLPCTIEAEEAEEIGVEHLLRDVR
Method in brief: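 Purified Rpn11•Rpn8 dimer (5 μM) was incubated at 30°C with K48-linked di-ubiquitin and varying test compound concentrations. The buffer was 40 mM HEPES pH 7.5, 100 mM NaCl, 100 mM KCl, 5% glycerol.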

[1] = mice ref 49; cited from earlier work
[2] = tested on: Hela cells stably expressing Ub^G76V-GFP; test: Ub^G76V-GFP accumulation assay; format: cell-based; details: for accumulation of Ub^G76V-GFP: 5 μM, 4 hours
[3] = tested on: WT or nfe2l1^−/− MEF cells; test: Cell growth inhibition in WT versus Nrf1 knockout MEF cells; format: cell-based; details: 72 hours
[4] = tested on: angiomotin K481 ubiquitination in 293T cells; test: Quantitative ubiquitination site profiling; format: cell-based, human; details: 8 hours, 10 μM capzimin or 1 μM BTZ
Method in brief: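 SILAC-labelled HEK293T cells were grown in Arg/Lys-free DMEM with 10% dialysed FBS, 1 mM pyruvate and 10 mg/L proline. At 80–90% confluence they were treated 8 h with 10 μM test compound (n=3), 1 μM bortezomib (n=4) or DMSO. Cells were trypsinised and pooled from three plates per treatment. Lysates were trypsin-digested with NEM alkylation, K-ε-GlyGly peptides enriched by antibody, and analysed by LC-MS.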

MMP2 = test: MMP activity assay; format: biochemical, human
HCT116 cells [5] = test: Cell growth inhibition, CellTiter-Glo, 72 hours; format: cell-based; details: Homo sapiens, HCT-116, 72 h
Method in brief: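 HCT116 cells were exposed to a test-compound concentration series for 72 h in normal or low-serum medium, then mixed with CellTiter-Glo. Luminescence was normalised to DMSO and a dose-response fit gave GI50. Data are n=3 wells, one representative of 3 independent experiments.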

angiomotin in 293T cells = test: Pulldown of polyubiquitylated protein; format: cell-based; details: 8 hours
Method in brief: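 293T cells were treated 8 h with test compound, bortezomib or DMSO. Lysis was in 40 mM Tris-HCl pH 7.6, 5 mM NEM, 0.1% NP-40, followed by binding to TUBE2 agarose for 2 h at 4°C. Beads were washed three times in the same buffer with 150 mM NaCl, then eluted in SDS buffer. Eluates were immunoblotted for ubiquitin and angiomotin.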

HDAC6 = test: HDAC 6 activity assay; format: biochemical
HCT116 cells [6] = test: Immunoblot of UPS substrates, UPR and apoptosis markers; format: cell-based
Method in brief: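 HCT116 cells were treated 6 h with 2 or 10 μM test compound, alongside 1 μM bortezomib, 10 μM CB5083 or 2 μg/ml tunicamycin. Lysates were immunoblotted for ubiquitin, p53, Hif1α, PERK, BiP, XBP1s, CHOP and GAPDH. For apoptosis, HCT116 cells were treated 24 h and blotted for PARP1, caspase3, pH2AX and GAPDH.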

BRCC36 = BRCC36 (Homo sapiens, UniProt P46736); test: In vitro BRCC36 activity assay; format: biochemical
Method in brief: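 BRISC complex (BRCC36, KIAA0157, BRCC45, MERIT40) was co-expressed in insect cells and purified to >95% by affinity and size exclusion. 1 nM BRISC was reacted with 80 nM DiUbK63-TAMRA, monitoring TAMRA fluorescence (ex 540/em 590 nm). Data were normalised to DMSO and fitted for IC50. With substrate far below KM, IC50 approximates Ki.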

[7] = tested on: WT or bortezomib-resistant RPE1 cells; test: Cell growth inhibition in WT and bortezomib-resistant RPE1 cells; format: cell-based; details: 72 hours
Method in brief: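 WT and bortezomib-resistant RPE1 cells received a concentration series of test compound for 72 h before CellTiter-Glo addition. Luminescence was normalised to DMSO control and fitted to a dose-response equation for GI50. Data are n=3 wells, from one representative of 3 independent experiments.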

carbonic anhydrase II = test: hCAII activity assay; format: biochemical, human
26S proteasome = 26S proteasome (Saccharomyces cerevisiae, UniProt P43588); format: biochemical, yeast; details: 20 μM, purified proteasomes
Method in brief: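 Alexa488-labelled Rpn10-I27V13Pext (100 nM) was incubated with 10 nM purified yeast 26S proteasome at 30°C, ± 20 μM test compound. Aliquots were taken at 0, 30, 60, 90 and 120 min into SDS sample buffer and resolved by SDS-PAGE. Intact substrate was quantified by fluorescence gel imaging (488/520 nm).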

[8] = tested on: NCI panel of 60 cancer cell lines; test: NCI panel of 60 cancer cell lines; format: cell-based; details: Homo sapiens, read-out: median GI50 NCI 60 panel
SR cell line (leukemia) = test: NCI 60 panel, SR cell line; format: cell-based; details: Homo sapiens, read-out: GI50 SR
[9] = tested on: K562 cell line (leukemia); test: NCI 60 panel, K562 cell line; format: cell-based; details: Homo sapiens, K562, read-out: GI50 K562
MCF7 (breast cancer) = test: NCI 60 panel, MCF7; format: cell-based; details: Homo sapiens, MCF7, read-out: GI50 MCF7
glyoxalase I (GLO1) = glyoxalase I (GLO1) (Homo sapiens, UniProt Q04760); test: Human Glyoxalase 1 assay; format: biochemical
Sequence of glyoxalase I (GLO1) (Q04760 2-184 limits assumed): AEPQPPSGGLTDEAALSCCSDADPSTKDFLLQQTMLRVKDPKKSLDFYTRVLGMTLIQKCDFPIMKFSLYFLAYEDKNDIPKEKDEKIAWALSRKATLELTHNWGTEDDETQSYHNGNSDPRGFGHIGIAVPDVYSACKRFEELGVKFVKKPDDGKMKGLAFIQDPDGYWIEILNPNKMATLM
Method in brief: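 Recombinant human GLO1 (40 ng) was preincubated 15–20 min with inhibitor in 100 mM sodium phosphate, pH 7.0. Substrate was then added, formed by letting glutathione and methylglyoxal stand 20 min in buffer (≤5% DMSO final). A240 was read every minute for 8 min. Rates were compared with no-inhibitor controls after subtracting no-enzyme background.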

HEK293T cells = test: Cellular imaging with optical zinc sensor; format: cell-based; details: 10 μM
Method in brief: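 HEK293T cells were transfected with a FRET zinc sensor and imaged 24–48 h later at 37°C/5% CO2 in phosphate-free HEPES-buffered HBSS, pH 7.4, with frames every minute. After 5 min resting FRET, 10 μM test compound or 0.5% DMSO was added (n=11 cells each). Calibration used 50 μM TPA, then 0.75 μM pyrithione plus 12 μM buffered zinc. Background-corrected FRET/CFP ratios were normalised to resting; error bars SEM.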

[10] = tested on: NCI-H460 (non-small cell lung cancer); test: NCI 60 panel, NCI-H460; format: cell-based; details: Homo sapiens, NCI-H460, read-out: GI50 NCI-H460
MMP12 = test: MMP activity assay; format: biochemical, human
AMSH = AMSH (Homo sapiens, UniProt O95630); test: In vitro AMSH activity assay; format: biochemical
Sequence of AMSH (O95630 whole entry): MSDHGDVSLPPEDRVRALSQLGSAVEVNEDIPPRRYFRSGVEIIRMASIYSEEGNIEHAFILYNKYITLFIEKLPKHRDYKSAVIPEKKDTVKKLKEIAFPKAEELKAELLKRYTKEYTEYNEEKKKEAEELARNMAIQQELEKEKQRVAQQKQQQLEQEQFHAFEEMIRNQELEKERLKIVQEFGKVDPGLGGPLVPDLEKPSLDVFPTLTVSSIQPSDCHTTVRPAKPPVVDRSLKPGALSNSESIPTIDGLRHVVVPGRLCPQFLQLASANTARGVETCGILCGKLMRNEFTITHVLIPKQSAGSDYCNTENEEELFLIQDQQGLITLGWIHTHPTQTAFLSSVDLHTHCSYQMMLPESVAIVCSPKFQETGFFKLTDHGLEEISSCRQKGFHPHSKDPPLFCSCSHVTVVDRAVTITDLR

Sc1cccc2cccnc12 [8TQ, quinoline-8-thiol]
mode of inhibition of Rpn11 / 26S proteasome (Rpn11): uncompetitive inhibition | effect of Zn(cyclen)^2+ on IC50 for Rpn11 (Rpn11): shifted the IC50 of both compounds to a higher value | discrimination between Rpn11, BRCC36 and AMSH (Rpn11; details will be published elsewhere): did not distinguish between Rpn11, BRCC36, and AMSH | inhibition at 200 µM (Rpn11; read-out: inhibition of Rpn11 activity in MBP library screen): > 50% | clearance of MG132-induced aggresomes after MG132 removal and compound addition (A549 cells): not cleared | inhibition of purified Rpn11•Rpn8 (K48 di-ubiquitin cleavage) (Rpn11•Rpn8 heterodimer): inhibited purified Rpn11•Rpn8 heterodimer | oral bioavailability [1]: orally bioavailable | tolerability [1]: tolerated

O=C(Sc1cccc2cccnc12)c1ccccc1Br [H18, S-(Quinolin-8-yl) 2-bromobenzothioate]
effect of Zn(cyclen)^2+ on IC50 for Rpn11 (Rpn11): shifted the IC50 of both compounds to a higher value

CC(C)C[C@@H](C=O)NC(=O)[C@H](CC(C)C)NC(=O)[C@H](CC(C)C)NC(=O)OCc1ccccc1 [MG132, reference compound] (Cbz-Leu-Leu-Leu-aldehyde)
aggresome formation (ubiquitin, HDAC6, p62/SQSTM1 staining) (A549 cells): punctate staining characteristic of aggresomes | accumulation of Ub^G76V-GFP [2]: strong accumulation

CC(C)C[C@H](NC(=O)[C@H](Cc1ccccc1)NC(=O)c1cnccn1)B(O)O [bortezomib, reference compound]
sensitivity of Nrf1^−/− cell line compared to WT MEF [3]: more sensitive | up-regulation of angiomotin ubiquitination at K481 [4]: 2.4 fold

O=C(NCCc1nccs1)c1cnc2c(SSc3cccc4cc(C(=O)NCCc5nccs5)cnc34)cccc2c1 [capzimin]
preference for inhibiting Rpn11 compared to MMP2 (MMP2): > 2 log | GI50 (HCT116 cells [5]; read-out: GI50 HCT116): ~2 µM | GI50 (HCT116 cells [5]; read-out: GI50 HCT116 low serum): 0.6 µM | accumulation of high molecular weight species of angiomotin (angiomotin in 293T cells): strong accumulation | preference for inhibiting Rpn11 compared to HDAC6 (HDAC6): > 2 log | effect on Nedd8-conjugated Cul1 (cellular Csn5) (HCT116 cells [6]): little effect | accumulation of ubiquitin conjugates and proteasome substrates p53, Hif1α, Nrf2 (HCT116 cells [6]; 2 or 10 μM, 6 hours): caused accumulation | apoptosis (processed caspase 3, cleaved PARP) (HCT116 cells [6]; 24 hours): induced apoptosis | unfolded protein response (phosphorylated PERK, XBP1s, CHOP) (HCT116 cells [6]; HCT116 and 293T cells): provoked a UPR response | mode of inhibition of BRCC36 (BRCC36): competitive inhibitor | GI50 against WT versus bortezomib-resistant retinal pigment epithelial cells [7]: same GI50 | mode of inhibition of Rpn11 / 26S proteasome (Rpn11): uncompetitive inhibitor | preference for inhibiting Rpn11 compared to carbonic anhydrase II (carbonic anhydrase II): > 2 log | sensitivity of Nrf1^−/− cell line compared to WT MEF [3]: more sensitive | influence on degradation of ubiquitin-independent substrate Rpn10-127^V13Pext (26S proteasome): no influence | GI50 [8]: 3.3 µM | aggresome formation (ubiquitin, HDAC6, p62/SQSTM1 staining) (A549 cells): punctate staining characteristic of aggresomes | GI50 (SR cell line (leukemia)): 0.67 µM | GI50 [9]: 1 µM | up-regulation of angiomotin ubiquitination at K481 [4]: ~ 16 fold | GI50 (MCF7 (breast cancer)): 1 µM | IC50 (glyoxalase I (GLO1)): 43 µM | accumulation of Ub^G76V-GFP [2]: strong accumulation | reversibility of inhibitory effect ([2]; after washout): reversible after washout | inhibition of purified Rpn11•Rpn8 (K48 di-ubiquitin cleavage) (Rpn11•Rpn8 heterodimer): acted directly on Rpn11•Rpn8 | reduction in total cellular zinc (HEK293T cells): ≤ 5% | GI50 [10]: 0.7 µM | preference for inhibiting Rpn11 compared to MMP12 (MMP12): > 2 log | mode of inhibition of AMSH (AMSH): competitive inhibitor
